This note sets out measurements from ChEMBL document CHEMBL3244080, “Structure-activity correlations for a series of antiallergy agents. Oxanilic, quinaldic, and benzopyran-2-carboxylic acids” (1978).

SMILES strings stand for the structures.

This experiment concerns Rattus norvegicus. Put plainly: Antiallergic activity in iv dosed Sprague-Dawley rat assessed as inhibition of egg albumin-induced passive cutaneous anaphylaxis. Format: functional. To be noted: for ED50: Rattus norvegicus, Sprague-Dawley, iv. The essentials: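 Rat passive cutaneous anaphylaxis; drug given iv as its tris(hydroxymethyl)aminomethane (THAM) salt solution at the moment of antigen challenge. Percent inhibition of the PCA reaction measured at three or more trial doses; ED50 = dose giving 50% inhibition of the anaphylactic reaction.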

As for `Nc1ccc2nc(C(=O)O)cc(O)c2c1`, the Activity_index was 9.9 and the ED50 came to 48.3 µmol/kg.

Regarding `COc1ccc2nc(C(=O)O)cc(O)c2c1`, the Activity_index came to 9.4 and the ED50 is 82.2 µmol/kg.

`O=C(O)C(=O)Nc1ccccc1`: the Activity_index was found to be 8.3 and the ED50 came to 245 µmol/kg.

For the compound `N#Cc1ccc(NC(=O)C(=O)O)cc1`, the Activity_index was 10.1 and the ED50 is 40.5 µmol/kg.

On to `N#Cc1ccccc1NC(=O)C(=O)O`, for which the Activity_index stood at 11.5 and the ED50 worked out at 10.1 µmol/kg.

For the compound `N#Cc1cccc(NC(=O)C(=O)O)c1`, the Activity_index is recorded as 12.6 and the ED50 was 3.38 µmol/kg.

Turning to `N#Cc1cc(NC(=O)C(=O)O)ccc1Cl`, the Activity_index is 13.1 and the ED50 came to 2.06 µmol/kg.

Consider `N#Cc1ccc(Cl)c(NC(=O)C(=O)O)c1`, for which the Activity_index is 13.3 and the ED50 stood at 1.74 µmol/kg.

Turning to `N#Cc1cc(C#N)cc(NC(=O)C(=O)O)c1`, the Activity_index is reported as 14 and the ED50 was determined as 0.84 µmol/kg.

Take `Nc1ccc2oc(C(=O)O)cc(=O)c2c1`: the Activity_index stood at 10 and the ED50 came out at 43.5 µmol/kg.

On to `O=C(O)c1cc(=O)c2cc([N+](=O)[O-])ccc2o1`, for which the Activity_index turned out to be 11.9 and the ED50 came out at 6.48 µmol/kg.

As for `O=C(O)c1cc(=O)c2c(OCC(O)COc3cccc4oc(C(=O)O)cc(=O)c34)cccc2o1` [CROMOLYN SODIUM], the ED50 turned out to be 6.1 µmol/kg.

`O=C(O)c1cc(=O)c2ccccc2[nH]1` [TRANSTORINE]: the Activity_index turned out to be 10.1 and the ED50 came out at 42.4 µmol/kg.

As to `O=C(O)c1cc(O)c2cccc(O)c2n1` [XANTHURENATE], the Activity_index worked out at 9.1 and the ED50 came out at 114 µmol/kg.
